# What was measured:
# [1] = biological target: T1, Bromodomain-containing protein 4 (Homo sapiens, UniProt O60885); experiment: Inhibition of SGRG-K(Ac)-GG-K(Ac)-GLGK(Ac)-GGA-K(Ac)-RHRKVGG-K(Biotin) binding to N-terminal 6xHis-tagged human BRD4 bromodomain 1 expressed in Escherichia coli BL21 (DE3) at 50 uM preincubated for 10 mins followed by peptide addition and measured after 10 mins by AlphaScreen assay relative to control
# Method in brief: (§1)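 AlphaScreen peptide displacement. His-tagged BRD4 BD1 preincubated 10 min at room temperature with compound in buffer (0.1% Triton X-100, 1 mM DTT, 0.1% BSA). Then 25 nM biotinylated tetra-acetylated H4-type peptide added for 10 min, Ni-chelate acceptor beads for 30 min, and streptavidin donor beads for 30 min in subdued light. Alpha signal read; JQ-1 as control. IC50 from four-parameter log-logistic fit.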
# [2] = biological target: T1, Bromodomain-containing protein 4; experiment: Inhibition of SGRG-K(Ac)-GG-K(Ac)-GLGK(Ac)-GGA-K(Ac)-RHRKVGG-K(Biotin) binding to N-terminal 6xHis-tagged human BRD4 bromodomain 1 expressed in Escherichia coli BL21 (DE3) preincubated for 10 mins followed by peptide addition and measured after 10 mins by AlphaScreen assay; method in brief: as §1
# [3] = tested on: MV4-11; experiment: Induction of apoptosis in human MV4-11 cells assessed as necrotic cells after 72 hrs by annexin-V-FITC/propidium iodide staining-based flow cytometric method (reference value: 0%); type: functional
# Method in brief: (§2)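 MV4-11 cells seeded at 3 × 10⁵ in 6-well plates, settled 30 min, then given compound or DMSO for 72 h. Resuspended in 1× binding buffer with Annexin V-FITC for 15 min at room temperature in the dark, then PI added 5 min before flow cytometry. Populations quantified with the instrument software.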
# [4] = tested on: MV4-11; experiment: Induction of apoptosis in human MV4-11 cells assessed as early apoptotic cells after 72 hrs by annexin-V-FITC/propidium iodide staining-based flow cytometric method (reference value: 1.64%); type: functional; method in brief: as §2
# [5] = tested on: MV4-11; experiment: Induction of apoptosis in human MV4-11 cells assessed as late apoptotic cells after 72 hrs by annexin-V-FITC/propidium iodide staining-based flow cytometric method (reference value: 2.14%); type: functional; method in brief: as §2
# [6] = tested on: MV4-11; experiment: Cell cycle arrest in human MV4-11 cells assessed as accumulation at G2 phase after 24 hrs by propidium iodide staining-based flow cytometric method (reference value: 11.98%); type: functional
# [7] = tested on: MV4-11; experiment: Induction of apoptosis in human MV4-11 cells assessed as viable cells after 72 hrs by annexin-V-FITC/propidium iodide staining-based flow cytometric method (reference value: 96.2%); type: functional; method in brief: as §2
# [8] = tested on: MV4-11; experiment: Cell cycle arrest in human MV4-11 cells assessed as accumulation at G1 phase after 24 hrs by propidium iodide staining-based flow cytometric method (reference value: 54.50%); type: functional
# [9] = tested on: MV4-11; experiment: Cell cycle arrest in human MV4-11 cells assessed as accumulation at S phase after 24 hrs by propidium iodide staining-based flow cytometric method (reference value: 33.52%); type: functional
# [10] = biological target: T1, Bromodomain-containing protein 4; experiment: Binding affinity to N-terminal 6xHis-tagged human BRD4 bromodomain 1 expressed in Escherichia coli BL21 (DE3) assessed as change in melting temperature at 100 uM by SYPRO orange dye-based RT-PCR method (reference value: 0 degC)
# [11] = biological target: T1, Bromodomain-containing protein 4; experiment: Binding affinity to N-terminal 6xHis-tagged human BRD4 bromodomain 1 expressed in Escherichia coli BL21 (DE3) assessed as change in melting temperature at 200 uM by SYPRO orange dye-based RT-PCR method (reference value: 0 degC)
# [12] = tested on: MV4-11; experiment: Induction of apoptosis in human MV4-11 cells assessed as viable cells at 50 uM after 72 hrs by annexin-V-FITC/propidium iodide staining-based flow cytometric method (reference value: 96.2%); type: functional; conditions: MV4-11, 72 h, read-out: Activity; method in brief: as §2
# [13] = biological target: T1, Bromodomain-containing protein 4; experiment: Inhibition of BRD4 in human MV4-11 cells assessed as downregulation of c-Myc gene expression after 6 hrs by qRT-PCR method; type: cell-based
# Method in brief: (§3)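 MV4-11 cells given compound at varied concentrations (10 and 30 μM) for 6 h. Bcl-2, c-Myc and CDK6 transcripts quantified by real-time quantitative PCR relative to untreated control.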
# [14] = tested on: MV4-11; experiment: Cell cycle arrest in human MV4-11 cells assessed as accumulation at S phase at 50 uM after 24 hrs by propidium iodide staining-based flow cytometric method (reference value: 33.52%); type: functional
# [15] = tested on: MV4-11; experiment: Cell cycle arrest in human MV4-11 cells assessed as accumulation at G1 phase at 50 uM after 24 hrs by propidium iodide staining-based flow cytometric method (reference value: 54.50%); type: functional
# [16] = biological target: T1, Bromodomain-containing protein 4; experiment: Inhibition of BRD4 in human MV4-11 cells assessed as downregulation of CDK6 gene expression after 6 hrs by qRT-PCR method; type: cell-based; method in brief: as §3
# [17] = tested on: MV4-11; experiment: Induction of apoptosis in human MV4-11 cells assessed as necrotic cells at 50 uM after 72 hrs by annexin-V-FITC/propidium iodide staining-based flow cytometric method (reference value: 0%); type: functional; method in brief: as §2
# [18] = tested on: MV4-11; experiment: Antiproliferative activity against human MV4-11 cells after 3 days by Alamar blue assay; type: functional, cell-based
# Method in brief: (§4)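 MV4-11 cells in RPMI 1640 with 10% FBS and 1% Pen/Strep at 37 °C, 5% CO2. Seeded at 1 × 10⁵–3 × 10⁵, settled 30 min, then given graded compound concentrations or DMSO for three or seven days. Alamar Blue added for 3 h at 37 °C; fluorescence read at ex 544/em 590 nm. Viability normalized to control; IC50 fitted from the dose–response.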
# [19] = tested on: MV4-11; experiment: Antiproliferative activity against human MV4-11 cells after 7 days by Alamar blue assay; type: functional, cell-based; method in brief: as §4
# [20] = biological target: T1, Bromodomain-containing protein 4; experiment: Inhibition of BRD4 in human MV4-11 cells assessed as downregulation of Bcl-2 gene expression after 6 hrs by qRT-PCR method; type: cell-based; method in brief: as §3
# [21] = tested on: MV4-11; experiment: Cell cycle arrest in human MV4-11 cells assessed as accumulation at G2 phase at 50 uM after 24 hrs by propidium iodide staining-based flow cytometric method (reference value: 11.98%); type: functional
# [22] = biological target: T1, Bromodomain-containing protein 4; experiment: Inhibition of BRD4 in human MV4-11 cells assessed as downregulation of c-Myc protein expression after 6 hrs by Western blot method; type: cell-based
# Method in brief: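 MV4-11 cells seeded at 3 × 10⁵ in 6-well plates, settled 30 min, then given graded compound concentrations or DMSO for 6 h. Probed with rabbit anti-c-Myc mAb and HRP-labelled secondary.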
# [23] = tested on: MV4-11; experiment: Induction of apoptosis in human MV4-11 cells assessed as late apoptotic cells at 50 uM after 72 hrs by annexin-V-FITC/propidium iodide staining-based flow cytometric method (reference value: 2.14%); type: functional; method in brief: as §2
# [24] = biological target: T1, Bromodomain-containing protein 4; experiment: Binding affinity to N-terminal 6xHis-tagged human BRD4 bromodomain 1 expressed in Escherichia coli BL21 (DE3) assessed as change in melting temperature by SYPRO orange dye-based RT-PCR method
# [25] = tested on: MV4-11; experiment: Induction of apoptosis in human MV4-11 cells assessed as early apoptotic cells at 50 uM after 72 hrs by annexin-V-FITC/propidium iodide staining-based flow cytometric method (reference value: 1.64%); type: functional; method in brief: as §2
smiles,measurement,setting,value
CCc1nnc(NC(=O)c2cc(OC)c(OC)c(OC)c2)s1,inhibition,[1],90%
COc1cc(C(=O)NCCc2cccs2)cc(OC)c1OC,IC50,[2],6.4 µM
COC(=O)C(CCSC)NC(=O)c1cc(OC)c(OC)c(OC)c1 (configuration not stated),IC50,[2],2.1 µM
COc1cc2c(cc1-c1c(C)noc1C)ncc1[nH]c(=O)n([C@H](C)c3ccccn3)c12,Activity,[3],0.718%
same,Activity,[4],18.4%
same,Activity,[5],33.1%
same,Activity,[6],2.78%
same,Activity,[7],47.8%
same,Activity,[8],90.86%
same,Activity,[9],6.36%
CCC(CO)NC(=O)c1cc(OC)c(OC)c(OC)c1 (configuration not stated),inhibition,[1],94%
COc1cc(C(=O)Nc2nc(C)cs2)cc(OC)c1OC,inhibition,[1],96%
COc1cc(C(=O)NC2CCCC2)cc(OC)c1OC,inhibition,[1],90%
COCc1nnc(NC(=O)c2cc(OC)c(OC)c(OC)c2)s1,IC50,[2],11 µM
COc1cc(C(=O)Nc2nccs2)cc(OC)c1OC,IC50,[2],4.3 µM
COc1cc(C(=O)NCC2CCCO2)cc(OC)c1OC (configuration not stated),inhibition,[1],94%
COc1cc(C(=O)NCCCn2ccnc2)cc(OC)c1OC,inhibition,[1],90%
COc1cc(C(=O)Nc2nnc(C)s2)cc(OC)c1OC,inhibition,[1],90%
COc1cc(C(=O)NCCOc2ccccc2)cc(OC)c1OC,IC50,[2],6.6 µM
COC(=O)C(CC(C)C)NC(=O)c1cc(OC)c(OC)c(OC)c1 (configuration not stated),IC50,[2],8.5 µM
COc1cc(C(=O)Nc2ccnn2C2CCCC2)cc(OC)c1OC,ΔTm,[10],1.9 °C
same,ΔTm,[11],3.31 °C
same,IC50,[2],2.01 µM
same,viability at 50 µM,[12],89%
same,inhibition,[13],Dose-dependent effect
same,Activity,[14],16.83%
same,Activity,[15],79.1%
same,inhibition,[16],Dose-dependent effect
same,Activity,[17],0.073%
same,Activity,[18],Dose-dependent effect
same,Activity,[19],Dose-dependent effect
same,inhibition,[20],Dose-dependent effect
same,Activity,[21],16.83%
same,inhibition,[22],Dose-dependent effect
same,Activity,[23],6.86%
same,Activity,[24],Dose-dependent effect
same,Activity,[25],4.06%

# From ChEMBL document CHEMBL4261512, “Discovery of novel trimethoxy-ring BRD4 bromodomain inhibitors: AlphaScreen assay, crystallography and cell-based assay” (Medchemcomm, 2017)
